“Also recorded” adds a separate entry of the source.
Experiments:
trastuzumab [1] = target: T1, trastuzumab (Homo sapiens, UniProt P01857); assay: Random conjugation experiments with trastuzumab, LC-FTMS; format: biochemical; settings: 10 eq., 16h, RT, pH 9.5
trastuzumab [2] = target: T1, trastuzumab; assay: Template-directed conjugation to trastuzumab, LC-FTMS analysis; format: biochemical; settings: payload transferred with Fc-III-L6Orn carbonate reactive conjugate
[3] = cited from earlier work
[4] = tested on: mice bearing MDA-MB-231 (PD-L1hi) tumor xenograft; assay: [64Cu]Cu-atezolizumab biodistribution study; format: in vivo, mouse; settings: n = 4, ± SD
Procedure, shortened: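 Each received an i.v. dose of 0.25 MBq labelled conjugate (0.05 μg), given with 49.95 μg unlabelled parent antibody to saturate nonspecific Fc receptors. Animals were killed at 2, 24 and 48 h; organs collected, weighed and counted, and results given as %ID g−1. Blocking group at 24 h: co-injected 2 mg unlabelled antibody per mouse. n = 4 per group.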

[5] = tested on: mice bearing MDA-MB-231 xenograft; assay: [64Cu]Cu-atezolizumab PET/CT imaging study; format: in vivo, mouse; settings: 9 MBq i.v.; 2, 24, 48 h
[6] = 24 h p.i. + blocking (2 mg cold atezolizumab)

T1 sequence (P01857 1-330 isoform P01857-1): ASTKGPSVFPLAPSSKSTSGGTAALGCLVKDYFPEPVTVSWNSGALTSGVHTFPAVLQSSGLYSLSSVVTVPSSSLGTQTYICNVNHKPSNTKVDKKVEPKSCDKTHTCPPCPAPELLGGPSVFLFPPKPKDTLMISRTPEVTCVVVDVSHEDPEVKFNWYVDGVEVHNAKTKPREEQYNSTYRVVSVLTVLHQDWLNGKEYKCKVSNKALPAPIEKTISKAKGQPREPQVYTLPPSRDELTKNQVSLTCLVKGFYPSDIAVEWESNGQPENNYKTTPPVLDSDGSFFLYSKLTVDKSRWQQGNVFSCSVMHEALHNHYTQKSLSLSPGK

## O=C(O)CN1CCN(CC(=O)O)CCN(CC(=O)ON2C(=O)CCC2=O)CCN(CC(=O)O)CC1 [DOTA-NHS]
Trastuzumab [1]
  Labeled mAb: 73%
  Selectivity Fc/Fab: 1.46

## DCAWH N GELVWCT NH2 (disulfide) [DM1]
Trastuzumab [2]
  Labeled mAb: 73%
  Selectivity Fc/Fab: 5.70

## DCAWH N GELVWCT NH2 (disulfide) [DM4]
Trastuzumab [2]
  Labeled mAb: 68%
  Selectivity Fc/Fab: 6.80

## DCAWH N GELVWCT NH2 (disulfide) [FITC]
Trastuzumab [2]
  Labeled mAb: 95%
  Selectivity Fc/Fab: Fc selective

## DCAWH N GELVWCT NH2 (disulfide) [NODAGA]
Trastuzumab [2]
  Labeled mAb: 97%
  Selectivity Fc/Fab: Fc selective

## PNU-159682
Trastuzumab [2]
  Labeled mAb: 46%
  Selectivity Fc/Fab: 5.40
[3]
  Cytotoxicity relative to doxorubicin: more than thousandfold increased cytotoxicity compared to doxorubicin

## [^64Cu]Cu-atezolizumab: atezolizumab-NODAGA prepared with Fc-III-L6Orn-carbonate-NODAGA, radiolabeled with copper-64
[4]; 2 h p.i., i.v. 0.25 MBq
  Biodistribution, Blood: 6.3 ± 3.8 % ID g^−1
  Biodistribution, Bone: 2.5 ± 0.4 % ID g^−1
  Biodistribution, Heart: 7.8 ± 0.6 % ID g^−1
  Biodistribution, Kidney: 11.8 ± 1.3 % ID g^−1
  Biodistribution, Large intestine: 1.2 ± 0.5 % ID g^−1
  Biodistribution, Liver: 8.2 ± 0.1 % ID g^−1
  Biodistribution, Lung: 14.3 ± 1 % ID g^−1
  Biodistribution, Muscle: 1.3 ± 0.1 % ID g^−1
  Biodistribution, Pancreas: 1.8 ± 1.6 % ID g^−1
  Biodistribution, Skin: 1.1 ± 0.3 % ID g^−1
  Biodistribution, Small intestine: 3.8 ± 0.9 % ID g^−1
  Biodistribution, Spleen: 28.1 ± 4 % ID g^−1
  Biodistribution, Stomach: 1.6 ± 0.6 % ID g^−1
  Biodistribution, Tumor (MDA-MB-231): 5 ± 1.2 % ID g^−1
[4]; [6]
  Biodistribution, Blood: 10.9 ± 0.9 % ID g^−1
  Biodistribution, Bone: 1.7 ± 0.1 % ID g^−1
  Biodistribution, Heart: 4 ± 0.3 % ID g^−1
  Biodistribution, Kidney: 4.2 ± 0.1 % ID g^−1
  Biodistribution, Large intestine: 2.7 ± 0.2 % ID g^−1
  Biodistribution, Liver: 5.3 ± 0.6 % ID g^−1
  Biodistribution, Lung: 6.4 ± 0.7 % ID g^−1
  Biodistribution, Muscle: 1 ± 0.2 % ID g^−1
  Biodistribution, Pancreas: 3.6 ± 0.2 % ID g^−1
  Biodistribution, Skin: 2.5 ± 0.4 % ID g^−1
  Biodistribution, Small intestine: 2.6 ± 0.1 % ID g^−1
  Biodistribution, Spleen: 17.9 ± 0.1 % ID g^−1
  Biodistribution, Stomach: 1.5 ± 0.3 % ID g^−1
  Biodistribution, Tumor (MDA-MB-231): 4.3 ± 1 % ID g^−1
[4]; 24 h p.i., i.v. 0.25 MBq
  Biodistribution, Blood: 3.1 ± 1.7 % ID g^−1
  Biodistribution, Bone: 4.2 ± 1.7 % ID g^−1
  Biodistribution, Heart: 6.8 ± 0.5 % ID g^−1
  Biodistribution, Kidney: 11.9 ± 1.3 % ID g^−1
  Biodistribution, Large intestine: 6.1 ± 0.9 % ID g^−1
  Biodistribution, Liver: 11.8 ± 1.9 % ID g^−1
  Biodistribution, Lung: 14.2 ± 1.9 % ID g^−1
  Biodistribution, Muscle: 2.8 ± 0.6 % ID g^−1
  Biodistribution, Pancreas: 9.6 ± 3.6 % ID g^−1
  Biodistribution, Skin: 2.7 ± 0.7 % ID g^−1
  Biodistribution, Small intestine: 8.7 ± 0.9 % ID g^−1
  Biodistribution, Spleen: 42.8 ± 10.7 % ID g^−1
  Biodistribution, Stomach: 4.5 ± 2.3 % ID g^−1
  Biodistribution, Tumor (MDA-MB-231): 11.4 ± 1.8 % ID g^−1
[4]; 48 h p.i., i.v. 0.25 MBq
  Biodistribution, Blood: 2 ± 1.2 % ID g^−1
  Biodistribution, Bone: 2.2 ± 0.4 % ID g^−1
  Biodistribution, Heart: 3.8 ± 0.6 % ID g^−1
  Biodistribution, Kidney: 8 ± 1.8 % ID g^−1
  Biodistribution, Large intestine: 3.7 ± 1 % ID g^−1
  Biodistribution, Liver: 8.5 ± 1.6 % ID g^−1
  Biodistribution, Lung: 6.6 ± 0.7 % ID g^−1
  Biodistribution, Muscle: 1.1 ± 0.1 % ID g^−1
  Biodistribution, Pancreas: 3.1 ± 0.2 % ID g^−1
  Biodistribution, Skin: 2 ± 0.8 % ID g^−1
  Biodistribution, Small intestine: 4.8 ± 1.3 % ID g^−1
  Biodistribution, Spleen: 21.3 ± 6.5 % ID g^−1
  Biodistribution, Stomach: 2.1 ± 0.5 % ID g^−1
  Biodistribution, Tumor (MDA-MB-231): 5.5 ± 2.1 % ID g^−1
[5]
  PET observations: an important uptake of the radiotracer was observed in liver and in spleen; also recorded: increased contrast of the tumor over time with an optimum at 24 h

Source: PMC10806771 (Chemical Science, 2023)
